Published values collected from several papers.
Target: Tyrosine-protein kinase SYK (SYK, Homo sapiens, UniProt P43405)

| effect on | method | tested at | remaining binding [%] | SMILES |
| --- | --- | --- | --- | --- |
| cell-free assay | competition with immobilised ligand | 1 µM | 100 | CCc1ccccc1C(=O)Nc1n[nH]c2c(C)c(F)c(C3C(C#N)=C(C)N(C)C(C)=C3C#N)cc12 |
| binding | competition with immobilised ligand | 10 µM | 16 | c1cncc(-c2cccc(Nc3nccc(NC4CCCCC4)n3)c2)c1 |
| cell-free assay | competition with immobilised ligand | 1 µM | 97 | O=c1nc(-c2ccccn2)sc2ccccc12 |
| binding | – | 1 µM | 78 | CN(C)c1nccc(-c2cnc3ncccn23)n1 |
| binding | competition with immobilised ligand | 1 µM | 17 | O=C(NCCCN1CCOCC1)c1ccc(Nc2nccc(-c3cc4ccccc4s3)n2)cc1 |
| cell-free assay | competition with immobilised ligand | 5 µM | 98 | COc1ncc2cc3ccccc3nc2c1C#N |
| cell-free assay | competition with immobilised ligand | 1 µM | 96 | CN(C)c1ncnc(-c2ccc3nc(Nc4cc(CN5CCN(C(=O)CC(F)(F)F)CC5)ccn4)[nH]c3c2)c1Cl |
| binding | – | 1 µM | 99 | c1cnn2ncc(-c3ccnc(N4CCC45COC5)n3)c2c1 |
| binding | competition with immobilised ligand | 5 µM | 64 | FC(F)(F)Oc1cccc(-c2cnc3ccc(-c4ccncc4)nn23)c1 |
| binding | – | 1 µM | 84 | C[C@@H]1CCN(c2nccc(-c3cnn4ncccc34)n2)C1 |
| binding | competition with immobilised ligand | 1 µM | 100 | COc1cnc(Nc2cccc(S(N)(=O)=O)c2)nc1N1CCN(c2ccccc2)C(=O)C1 |
| cell-free assay | competition with immobilised ligand | 0.1 µM | 96 | C[C@@H]1CN(c2cc(-c3n[nH]c4ccc(OC5(C)CC5)cc34)ncn2)C[C@H](C)O1 |
| binding | – | 1 µM | 100 | CN(C)c1nccc(-c2cnn3ncccc23)n1 |
| binding | competition with immobilised ligand | 1 µM | 31 | O=C(c1ccc(Nc2nccc(-c3cc4ccccc4s3)n2)cc1)N1CCC(N2CCCC2)CC1 |
| cell-free assay | competition with immobilised ligand | 1 µM | 100 | CSc1cccnc1N1CCN(Cc2nc3ccccc3[nH]2)CC1 |
| binding | – | 1 µM | 100 | N[C@@H]1CCN(c2nccc(-c3cnn4ncccc34)n2)C1 |
| cell-free assay | competition with immobilised ligand | 1 µM | 92 | N#CC1(c2ccccn2)CCN(Cc2cc(C(=O)N3CCCC3)c(=O)n3ccccc23)CC1 |
| binding | competition with immobilised ligand | 1 µM | 100 | O=C(Nc1c[nH]nc1C(=O)NC1CCNCC1)c1cc(F)cc(F)c1 |
| binding | competition with immobilised ligand | 1 µM | 43 | O=C(c1ccc(Nc2ncc(Cl)c(-c3ccc(Cl)s3)n2)cc1)N1CCC(N2CCCC2)CC1 |
| binding | – | 1 µM | 100 | CN(c1nccc(-c2cnn3ncccc23)n1)C1CC1 |
